From ChEMBL document CHEMBL1687843, “Detection of NDM-1-producing Klebsiella pneumoniae in Kenya” (2011) come the findings set out here.

Values after ≈ are worked out from the molar mass of the structure shown. Active and inactive are the calls of the source.

Experiment [1] deals with Klebsiella pneumoniae. Put plainly: Antibacterial activity against carbapenem-resistant Klebsiella pneumoniae isolate 1 expressing beta-lactamase NDM-1 obtained from urine of patient by Etest. To be noted: for MIC: isolate 1, Urine. In kind it is functional. Put shortly:
(§1)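 Etest strips on Mueller-Hinton agar at 37°C give the MIC against each clinical isolate; susceptibility is interpreted per CLSI guidelines.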

For experiment [2], the system named is Klebsiella pneumoniae. Put plainly: Antibacterial activity against carbapenem-resistant Klebsiella pneumoniae isolate 7 expressing beta-lactamase NDM-1 obtained from urine of patient by Etest. Type of experiment: functional. Conditions: for MIC: isolate 7, Urine. In outline: as §1
Experiment [3] concerns Klebsiella pneumoniae. Put plainly: Antibacterial activity against carbapenem-resistant Klebsiella pneumoniae isolate 7 expressing beta-lactamase NDM-1 obtained from urine of patient by liquid microdilution method. Type of experiment: functional. Conditions: for MIC: isolate 7, Urine. In outline: (§2)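 Liquid broth microdilution at 37°C gives the MIC against each clinical isolate; results are interpreted per CLSI guidelines.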

For experiment [4], the system named is Klebsiella pneumoniae. Put plainly: Antibacterial activity against carbapenem-resistant Klebsiella pneumoniae isolate 3 expressing beta-lactamase NDM-1 obtained from urine of patient by Etest. Type of experiment: functional. To be noted: for MIC: isolate 3, Urine. In outline:
as §1

Experiment [5] concerns Klebsiella pneumoniae. Put plainly: Antibacterial activity against carbapenem-resistant Klebsiella pneumoniae isolate 1 expressing beta-lactamase NDM-1 obtained from urine of patient by liquid microdilution method. In kind it is functional. To be noted: for MIC: isolate 1, Urine. In outline: as §2
Background: Broth dilution looks for growth in wells or tubes with falling amounts of substance.

Experiment [6] relates to Klebsiella pneumoniae. Put plainly: Antibacterial activity against carbapenem-resistant Klebsiella pneumoniae isolate 6 expressing beta-lactamase NDM-1 obtained from urethral pus of patient by liquid microdilution method. Conditions: for MIC: isolate 6, Urethral pus.
The subject of experiment [7] is Klebsiella pneumoniae. Put plainly: Antibacterial activity against carbapenem-resistant Klebsiella pneumoniae isolate 4 expressing beta-lactamase NDM-1 obtained from urine of patient by liquid microdilution method. In kind it is functional. Conditions: for MIC: isolate 4, Urine. In outline: as §2
Experiment [8] deals with Klebsiella pneumoniae. Put plainly: Antibacterial activity against carbapenem-resistant Klebsiella pneumoniae isolate 5 expressing beta-lactamase NDM-1 obtained from urine of patient by Etest. Conditions: for MIC: isolate 5, Urine. In kind it is functional. In outline:
as §1

Experiment [9] deals with Klebsiella pneumoniae. Put plainly: Antibacterial activity against carbapenem-resistant Klebsiella pneumoniae isolate 2 expressing beta-lactamase NDM-1 obtained from urine of patient by Etest. In kind it is functional. To be noted: for MIC: isolate 2, Urine. In outline:
as §1

Experiment [10] concerns Klebsiella pneumoniae. Put plainly: Antibacterial activity against carbapenem-resistant Klebsiella pneumoniae isolate 6 expressing beta-lactamase NDM-1 obtained from urethral pus of patient by Etest. Conditions: for MIC: isolate 6, Urethral pus.
The subject of experiment [11] is Klebsiella pneumoniae. Put plainly: Antibacterial activity against carbapenem-resistant Klebsiella pneumoniae isolate 4 expressing beta-lactamase NDM-1 obtained from urine of patient by Etest. To be noted: for MIC: isolate 4, Urine. In kind it is functional. Put shortly: as §1
The test system of experiment [12] is Klebsiella pneumoniae. Put plainly: Antibacterial activity against carbapenem-resistant Klebsiella pneumoniae isolate 3 expressing beta-lactamase NDM-1 obtained from urine of patient by liquid microdilution method. Type of experiment: functional. Conditions: for MIC: isolate 3, Urine. In outline:
as §2

Experiment [13] relates to Klebsiella pneumoniae. Put plainly: Antibacterial activity against carbapenem-resistant Klebsiella pneumoniae isolate 5 expressing beta-lactamase NDM-1 obtained from urine of patient by liquid microdilution method. In kind it is functional. Conditions: for MIC: isolate 5, Urine. Put shortly: as §2
Experiment [14] relates to Klebsiella pneumoniae. Put plainly: Antibacterial activity against carbapenem-resistant Klebsiella pneumoniae isolate 2 expressing beta-lactamase NDM-1 obtained from urine of patient by liquid microdilution method. Type of experiment: functional. Conditions: for MIC: isolate 2, Urine. Put shortly: as §2
The test system of experiment [15] is Escherichia coli. Put plainly: Antimicrobial activity against Escherichia coli J53. Type of experiment: functional. Put shortly:
(§3)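 Strains: azide-resistant E. coli J53 recipient and its transconjugant. The transconjugant came from conjugation with K. pneumoniae Kp7 donor, selected on ceftazidime (30 µg/ml) plus azide (100 µg/ml). MICs were by Etest on Mueller-Hinton agar and by liquid microdilution at 37°C, interpreted per CLSI.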

Experiment [16] deals with Escherichia coli. Put plainly: Antimicrobial activity against Escherichia coli J53 harboring Klebsiella pneumoniae Kp7 beta-lactamase NDM-1. Type of experiment: functional. In outline: as §3

Regarding `C[C@@H]1O[C@@H]1P(=O)(O)O`, the result with Klebsiella pneumoniae [1], with Klebsiella pneumoniae [2], in the experiment on Klebsiella pneumoniae [3], with Klebsiella pneumoniae [4], in the experiment with Klebsiella pneumoniae [5] and in the experiment with Klebsiella pneumoniae [6] was inactive. Also, the outcome in the experiment with Klebsiella pneumoniae [7], with Klebsiella pneumoniae [8], in the experiment on Klebsiella pneumoniae [9], with Klebsiella pneumoniae [10], with Klebsiella pneumoniae [11] and with Klebsiella pneumoniae [12] was inactive. The result with Klebsiella pneumoniae [13] and in the experiment on Klebsiella pneumoniae [14] was inactive.
Turning to `O=C(N[C@H](CO)[C@H](O)c1ccc([N+](=O)[O-])cc1)C(Cl)Cl`, the outcome in the experiment on Klebsiella pneumoniae [1], in the experiment on Klebsiella pneumoniae [2], with Klebsiella pneumoniae [3], with Klebsiella pneumoniae [4], in the experiment on Klebsiella pneumoniae [5] and in the experiment on Klebsiella pneumoniae [6] was inactive. Further, the result in the experiment with Klebsiella pneumoniae [7], in the experiment on Klebsiella pneumoniae [8], in the experiment on Klebsiella pneumoniae [9], in the experiment with Klebsiella pneumoniae [10], in the experiment on Klebsiella pneumoniae [11] and in the experiment with Klebsiella pneumoniae [12] was inactive. The result in the experiment on Klebsiella pneumoniae [13] and with Klebsiella pneumoniae [14] was inactive.
In the case of `O=C1CN(/N=C/c2ccc([N+](=O)[O-])o2)C(=O)N1`, the outcome with Klebsiella pneumoniae [1], in the experiment with Klebsiella pneumoniae [2], in the experiment with Klebsiella pneumoniae [3], with Klebsiella pneumoniae [4], with Klebsiella pneumoniae [5] and with Klebsiella pneumoniae [6] was inactive. Besides, the outcome in the experiment on Klebsiella pneumoniae [7], in the experiment with Klebsiella pneumoniae [8], in the experiment on Klebsiella pneumoniae [9], in the experiment with Klebsiella pneumoniae [10], in the experiment with Klebsiella pneumoniae [11] and in the experiment with Klebsiella pneumoniae [12] was inactive. The outcome with Klebsiella pneumoniae [13] and in the experiment on Klebsiella pneumoniae [14] was inactive.
With `C[C@@H](O)[C@H]1C(=O)N2C(C(=O)O)=C(S[C@@H]3CN[C@H](CNS(N)(=O)=O)C3)[C@H](C)[C@H]12` [DORIPENEM], the MIC against Klebsiella pneumoniae [1], in the experiment with Klebsiella pneumoniae [2], with Klebsiella pneumoniae [3], in the experiment with Klebsiella pneumoniae [4], in the experiment on Klebsiella pneumoniae [5] and with Klebsiella pneumoniae [6] was greater than 32 µg/mL throughout. Besides, the MIC (commonly the smallest concentration in the dilution series that meets the test's criterion for growth inhibition) was greater than 32 µg/mL against Klebsiella pneumoniae [7]; 0.12 µg/mL (≈ 0.285 µM) against Escherichia coli [15]; greater than 32 µg/mL in the experiment on Klebsiella pneumoniae [8]; greater than 32 µg/mL against Klebsiella pneumoniae [9]; greater than 32 µg/mL against Klebsiella pneumoniae [10]; greater than 32 µg/mL in the experiment on Klebsiella pneumoniae [11]. Further, the MIC against Klebsiella pneumoniae [12] was greater than 32 µg/mL; against Klebsiella pneumoniae [13], greater than 32 µg/mL; against Klebsiella pneumoniae [14], greater than 32 µg/mL; against Escherichia coli [16], 1.5 µg/mL (≈ 3.57 µM).
`C[C@@H](O)[C@H]1C(=O)N2C(C(=O)O)=C(S[C@@H]3CN[C@H](C(=O)Nc4cccc(C(=O)O)c4)C3)[C@H](C)[C@H]12` [ERTAPENEM]: the MIC with Klebsiella pneumoniae [1], in the experiment on Klebsiella pneumoniae [2], in the experiment on Klebsiella pneumoniae [3], in the experiment on Klebsiella pneumoniae [4], in the experiment with Klebsiella pneumoniae [5] and in the experiment with Klebsiella pneumoniae [6] was greater than 32 µg/mL throughout. Moreover, the MIC in the experiment with Klebsiella pneumoniae [7] is greater than 32 µg/mL; against Escherichia coli [15], 0.12 µg/mL (≈ 0.252 µM); against Klebsiella pneumoniae [8], greater than 32 µg/mL; in the experiment with Klebsiella pneumoniae [9], greater than 32 µg/mL; against Klebsiella pneumoniae [10] it was greater than 32 µg/mL; in the experiment with Klebsiella pneumoniae [11], greater than 32 µg/mL. Also, the MIC with Klebsiella pneumoniae [12] was greater than 32 µg/mL; with Klebsiella pneumoniae [13], greater than 32 µg/mL; in the experiment on Klebsiella pneumoniae [14], greater than 32 µg/mL; in the experiment with Escherichia coli [16], 1.5 µg/mL (≈ 3.15 µM).
Turning to `C[C@@H](O)[C@H]1C(=O)N2C(C(=O)O)=C(SCCNC=N)C[C@H]12` [IMIPENEM ANHYDROUS], the MIC in the experiment with Klebsiella pneumoniae [1], against Klebsiella pneumoniae [2], against Klebsiella pneumoniae [3], against Klebsiella pneumoniae [4], against Klebsiella pneumoniae [5] and against Klebsiella pneumoniae [6] was greater than 32 µg/mL throughout. Moreover, the MIC was greater than 32 µg/mL with Klebsiella pneumoniae [7]; 0.12 µg/mL (≈ 0.401 µM) in the experiment on Escherichia coli [15]; greater than 32 µg/mL against Klebsiella pneumoniae [8]; greater than 32 µg/mL with Klebsiella pneumoniae [9]; greater than 32 µg/mL in the experiment with Klebsiella pneumoniae [10]; greater than 32 µg/mL in the experiment with Klebsiella pneumoniae [11]. The MIC is greater than 32 µg/mL against Klebsiella pneumoniae [12], greater than 32 µg/mL with Klebsiella pneumoniae [13], greater than 32 µg/mL in the experiment on Klebsiella pneumoniae [14] and 4 µg/mL (≈ 13.4 µM) against Escherichia coli [16].
Consider `C[C@@H](O)[C@H]1C(=O)N2C(C(=O)O)=C(S[C@@H]3CN[C@H](C(=O)N(C)C)C3)[C@H](C)[C@H]12` [MEROPENEM], for which the MIC against Klebsiella pneumoniae [1], in the experiment with Klebsiella pneumoniae [2], in the experiment with Klebsiella pneumoniae [3], against Klebsiella pneumoniae [4], in the experiment with Klebsiella pneumoniae [5] and in the experiment on Klebsiella pneumoniae [6] was greater than 32 µg/mL in each case. The MIC in the experiment with Klebsiella pneumoniae [7] was greater than 32 µg/mL; against Escherichia coli [15] it was 0.12 µg/mL (≈ 0.313 µM); in the experiment with Klebsiella pneumoniae [8] it was greater than 32 µg/mL; with Klebsiella pneumoniae [9], greater than 32 µg/mL; against Klebsiella pneumoniae [10] it was greater than 32 µg/mL; against Klebsiella pneumoniae [11], greater than 32 µg/mL. The MIC in the experiment on Klebsiella pneumoniae [12] was greater than 32 µg/mL; against Klebsiella pneumoniae [13], greater than 32 µg/mL; with Klebsiella pneumoniae [14], greater than 32 µg/mL; against Escherichia coli [16], 1.5 µg/mL (≈ 3.91 µM).
With `CO[C@H]1/C=C/O[C@@]2(C)Oc3c(C)c(O)c4c(O)c(c(/C=N/N5CCN(C)CC5)c(O)c4c3C2=O)NC(=O)/C(C)=C\C=C\[C@H](C)[C@H](O)[C@@H](C)[C@@H](O)[C@@H](C)[C@H](OC(C)=O)[C@@H]1C` [RIFAMPIN], the MIC in the experiment on Klebsiella pneumoniae [1], against Klebsiella pneumoniae [2], in the experiment on Klebsiella pneumoniae [3], against Klebsiella pneumoniae [4], against Klebsiella pneumoniae [5] and in the experiment with Klebsiella pneumoniae [6] was greater than 32 µg/mL throughout. In addition, the MIC against Klebsiella pneumoniae [7], with Klebsiella pneumoniae [8], in the experiment with Klebsiella pneumoniae [9], in the experiment with Klebsiella pneumoniae [10], in the experiment on Klebsiella pneumoniae [11] and in the experiment on Klebsiella pneumoniae [12] was greater than 32 µg/mL each time. In addition, the MIC in the experiment on Klebsiella pneumoniae [13] and in the experiment with Klebsiella pneumoniae [14] was greater than 32 µg/mL in each case.
For the molecule `CN(C)c1cc(NC(=O)CNC(C)(C)C)c(O)c2c1C[C@H]1C[C@H]3[C@H](N(C)C)C(O)=C(C(N)=O)C(=O)[C@@]3(O)C(O)=C1C2=O` [TIGECYCLINE], the MIC with Klebsiella pneumoniae [1], against Klebsiella pneumoniae [2], against Klebsiella pneumoniae [4], against Klebsiella pneumoniae [8], with Klebsiella pneumoniae [9] and against Klebsiella pneumoniae [10] was 0.5 µg/mL (≈ 0.854 µM) throughout. In the experiment with Klebsiella pneumoniae [11], this molecule came in with an MIC of 0.5 µg/mL (≈ 0.854 µM).
